Measurements pooled from the literature.
Each line is one published result; the experiments were not run side by side. ≈ marks a conversion by molar mass, not a printed value.

O=C(O)c1cn(C2CC2)c2cc(N3CCNCC3)c(F)cc2c1=O
MIC (Bacillus subtilis; microbial growth; ATCC6051): 2 µM

C=CC(=O)N1CCN(c2nc(=O)n(-c3c(C)ccnc3C(C)C)c3nc(-c4c(O)cccc4F)c(F)cc23)[C@@H](C)C1
IC50 (ASPC1; cell growth or viability, ATP luminescence): > 10000 nM

Cc1nn(-c2ccccc2)c2c1C(c1ccc([N+](=O)[O-])cc1)N(C(=O)c1ccncc1)N2 (centres unmarked)
MIC (Cryptococcus neoformans; microbial growth; clinical isolate): 64 µg/mL

C=C(F)C(=O)N1CCN(c2nc(OC[C@@H]3CCCN3C)nc3c2CCN(c2cccc4cccc(Cl)c24)C3)C[C@@H]1CC#N
IC50 (NCI-H358; cell growth or viability, ATP luminescence; 3D culture): 3.85 nM

Cc1c(C(=O)O)ccc2c3n(nc12)[C@@H]1[C@H](C3)N(CC2CC2)[C@@]2(C(=O)Nc3cc(Cl)ccc32)[C@H]1c1cccc(Cl)c1F
GI50 (SW982; cell growth or viability, resazurin): 0.34 nM

CO[C@]12C[C@@H](COC(=O)c3cncc(Br)c3)CN(C)[C@@H]1Cc1cn(C)c3cccc2c13
IC50 (CNE-2; cell growth or viability, MTT; 48 h): 12900 nM

Cc1nn(-c2ccccc2)c2c1C(c1cncs1)N(C(=O)c1ccncc1)N2 (centres unmarked)
MIC (Cryptococcus neoformans; microbial growth; clinical isolate): 64 µg/mL

O=C1C(Br)=C(Br)C(=O)c2ccccc21
MIC (Nakaseomyces glabratus; microbial growth, broth dilution; ATCC2001; 24 h): 6.25 µg/mL

C=CC(=O)NC1CCN(c2ncc3ncnc(Nc4ccc(Oc5ccc6c(c5)ncn6C)c(C)c4)c3n2)CC1
EC50 (LUDLU-1; cell growth or viability): 6210 nM

Nc1ccc(/C=C/C(=O)N2CCc3c(oc4c(-c5ccc(F)cc5)cc(-c5ccc(C(=O)N6CCC(F)(F)CC6)nn5)cc34)C2)cn1
IC50 (ASPC1; cell growth or viability, CCK-8; 72 h): 340 nM

COc1ccc(C2c3c(C)nn(-c4ccccc4)c3NN2C(=O)c2ccncc2)cc1 (centres unmarked)
MIC (Cryptococcus neoformans; microbial growth; clinical isolate): > 100 µg/mL

C[C@@H]1[C@H](O)[C@@H](C)/C=C/C=C/C=C/C=C/C=C/C=C/C=C/[C@H](O[C@@H]2O[C@H](C)[C@@H](O)[C@H](N)[C@@H]2O)C[C@@H]2O[C@](O)(C[C@@H](O)C[C@@H](O)[C@H](O)CC[C@@H](O)C[C@@H](O)CC(=O)O[C@H]1C)C[C@H](O)[C@H]2C(=O)O
MIC (Nakaseomyces glabratus; microbial growth, broth dilution; ATCC2001; 24 h): 4 µg/mL

Cc1nn(-c2ccccc2)c2c1C(c1ccc(Cl)cc1)N(C(=O)c1ccncc1)N2 (centres unmarked)
MIC (Cryptococcus neoformans; microbial growth; clinical isolate): 32 µg/mL

CC(C)=CCC/C(C)=C/CO
MFC (Cryptococcus neoformans; microbial killing, broth dilution; clinical isolate): 800 µg/mL (≈ 5.19 mM)
